Assay results reported in ChEMBL document CHEMBL4014326, “Discovery of an Orally Bioavailable Benzimidazole Diacylglycerol Acyltransferase 1 (DGAT1) Inhibitor That Suppresses Body Weight Gain in Diet-Induced Obese Dogs and Postprandial Triglycerides in Humans” (J Med Chem, 2017).
≈ marks a conversion by molar mass, not a printed value. Blank lines part the entries; values can stand above or below the compound they belong to. Calls of active or inactive are those of the source. No cut-off for these calls is given here.

Tests used:
[1] = Oral bioavailability in Sprague-Dawley rat at 5 mg/kg by LC/MS/MS analysis; type: ADME, organism-based; conditions: in vivo
Outline: (§1)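 Male Sprague-Dawley rats, 200-300 g, dosed iv (n = 2) or po (n = 3) as solutions in NMP/PG or PEG400/ETPGS vehicles. Blood was taken from a jugular vein catheter at 0.083 (iv only), 0.25, 0.5, 1, 2, 4, 6 and 8 h into EDTA tubes, and plasma was analysed by LC-MS/MS. Values are means ± SD.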

[2] = AUC (0 to 8 hrs) in Sprague-Dawley rat at 5 mg/kg, po by LC/MS/MS analysis; type: ADME, organism-based; set-up: dose 5 mg/kg, time < 8 hr, route oral; conditions: in vivo; outline: as §1
[3] = Tmax in Sprague-Dawley rat 5 mg/kg, po by LC/MS/MS analysis; type: ADME, organism-based; conditions: in vivo; outline: as §1
[4] = Permeability across apical to basolateral side in human Caco2 cells; type: ADME, cell-based; conditions: Caco-2, read-out: permeability
Outline: (§2)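 Caco-2 monolayer permeability was measured in the A-B and B-A directions, and the efflux ratio was taken as B-A/A-B.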

[5] = Cmax in Sprague-Dawley rat at 5 mg/kg, po by LC/MS/MS analysis; type: ADME, organism-based; set-up: dose 5 mg/kg, route oral; conditions: in vivo; outline: as §1
[6] = Permeability across basolateral to apical side in human Caco2 cells; type: ADME, cell-based; conditions: Caco-2, read-out: permeability; outline: as §2
[7] = Half life in Sprague-Dawley rat at 1 mg/kg, iv by LC/MS/MS analysis; type: ADME, organism-based; conditions: in vivo; outline: as §1
[8] = Volume of distribution at steady state in Sprague-Dawley rat at 1 mg/kg, iv by LC/MS/MS analysis; type: ADME, organism-based; conditions: in vivo, read-out: Vdss; outline: as §1
[9] = Clearance in Sprague-Dawley rat at 1 mg/kg, iv by LC/MS/MS analysis; type: ADME, organism-based; conditions: in vivo; outline: as §1
[10] = AUC (0 to 8 hrs) in Sprague-Dawley rat at 1mg/kg, iv by LC/MS/MS analysis; type: ADME, organism-based; set-up: time < 8 hr, dose 1 mg/kg, route intravenous; conditions: in vivo; outline: as §1
[11] = target: T1, Diacylglycerol O-acyltransferase 1 (Mus musculus, UniProt Q9Z2A7); test: Inhibition of DGTA1 in mouse C2C12 cells assessed as inhibition of triglyceride formation after 2 hrs by LC/MS/MS analysis; type: cell-based
T1 sequence (Q9Z2A7 whole entry): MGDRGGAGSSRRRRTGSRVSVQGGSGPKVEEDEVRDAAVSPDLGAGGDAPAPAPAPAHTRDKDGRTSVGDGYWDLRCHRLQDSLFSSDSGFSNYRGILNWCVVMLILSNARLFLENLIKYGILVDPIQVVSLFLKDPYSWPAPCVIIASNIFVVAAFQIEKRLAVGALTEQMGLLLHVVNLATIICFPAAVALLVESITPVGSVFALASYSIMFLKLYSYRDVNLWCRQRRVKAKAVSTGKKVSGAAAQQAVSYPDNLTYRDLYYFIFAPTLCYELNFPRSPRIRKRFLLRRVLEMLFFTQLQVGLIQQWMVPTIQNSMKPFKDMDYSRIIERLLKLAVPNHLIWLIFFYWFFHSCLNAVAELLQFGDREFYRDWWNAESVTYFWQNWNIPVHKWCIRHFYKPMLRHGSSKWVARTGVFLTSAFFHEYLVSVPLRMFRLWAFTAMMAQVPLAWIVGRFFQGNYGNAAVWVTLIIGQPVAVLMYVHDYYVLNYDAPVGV
Outline: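 C2C12 cells were seeded in DMEM with 5 mM glucose and 10% FBS for 18 h at 37 °C. Medium was then replaced with DMEM, 5 mM glucose and 250 µM oleate-BSA plus inhibitor (0.5% DMSO final) for 2 h at 37 °C. Cells were extracted with butanol containing tripalmitolein internal standard and triglyceride was read by LC-MS/MS. An 11-point, 3-fold dose response was run in quadruplicate.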

[12] = Drug level in human hepatocytes treated with [3H]-3-(4-(6-(5-(4-Methoxyphenyl)-1,3,4-oxadiazol-2-yl)-1H-benzo[d]imidazol-2-yl)-3,5-dimethylphenyl)-2,2-dimethylpropanoic acid at 12.5 uM after 18 hrs; type: ADME, cell-based, Hepatocyte
Outline: (§3)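 [3H]-labelled compound (12.5 µM) was incubated for 18 h with rat, dog, monkey or human hepatocytes, and metabolites were profiled.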

[13] = Drug level in rat hepatocytes treated with [3H]-3-(4-(6-(5-(4-Methoxyphenyl)-1,3,4-oxadiazol-2-yl)-1H-benzo[d]imidazol-2-yl)-3,5-dimethylphenyl)-2,2-dimethylpropanoic acid at 12.5 uM after 18 hrs; type: ADME, cell-based, Hepatocyte; outline: as §3
[14] = Drug level in dog hepatocytes treated with [3H]-3-(4-(6-(5-(4-Methoxyphenyl)-1,3,4-oxadiazol-2-yl)-1H-benzo[d]imidazol-2-yl)-3,5-dimethylphenyl)-2,2-dimethylpropanoic acid at 12.5 uM after 18 hrs; type: ADME, cell-based, Canis lupus familiaris, Hepatocyte; outline: as §3
[15] = Drug level in monkey hepatocytes treated with [3H]-3-(4-(6-(5-(4-Methoxyphenyl)-1,3,4-oxadiazol-2-yl)-1H-benzo[d]imidazol-2-yl)-3,5-dimethylphenyl)-2,2-dimethylpropanoic acid at 12.5 uM after 18 hrs; type: ADME, cell-based, Macaca mulatta, Hepatocyte; conditions: rhesus monkey; outline: as §3
[16] = Cmax in Sprague-Dawley rat at 3 mg/kg, po by LC/MS/MS analysis; type: ADME, organism-based; set-up: dose 3 mg/kg, route oral; conditions: in vivo; outline: as §1
[17] = Oral bioavailability in Sprague-Dawley rat at 3 mg/kg by LC/MS/MS analysis; type: ADME, organism-based; conditions: in vivo; outline: as §1
[18] = AUC (0 to 8 hrs) in Sprague-Dawley rat at 3 mg/kg, po by LC/MS/MS analysis; type: ADME, organism-based; set-up: dose 3 mg/kg, time < 8 hr, route oral; conditions: in vivo; outline: as §1
[19] = Tmax in Sprague-Dawley rat 3 mg/kg, po by LC/MS/MS analysis; type: ADME, organism-based; conditions: in vivo; outline: as §1
[20] = Protein binding in dog plasma at 5 mg/kg, po after 24 hrs; type: ADME, organism-based, Canis lupus familiaris; conditions: read-out: PPB (converted)
[21] = AUC (0 to 24 hrs) in dog plasma at 5 mg/kg, po after 24 hrs; type: ADME, organism-based, Canis lupus familiaris; set-up: time < 24 hr, dose 5 mg/kg, route oral
[22] = Plasma concentration in high fat diet-fed dog at 5 mg/kg, po qd administered via gavage measured after twenty-ninth dose; type: ADME, organism-based, Canis lupus familiaris
Plasma = test: Unbound concentration in dog plasma at 5 mg/kg, po after 24 hrs; type: ADME, organism-based, Canis lupus familiaris; conditions: in vivo
Canis familiaris [23] = test: Antiobesity activity in high fat diet-fed dog assessed as reduction in body weight gain at 5 mg/kg, po qd administered via gelatin capsule after 21 days relative to vehicle control; set-up: scale not given: the % may be the effect or the level left
[24] = Plasma concentration in high fat diet-fed dog at 5 mg/kg, po administered via gelatin capsule after 90 mins
[25] = Solubility of the compound at pH 6.8 after 24 hrs; type: physicochemical; conditions: buffer
Outline: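 Solubility was measured in pH 6.8 buffer after 24 h incubation.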

[26] = Ratio of IC50 for DGTA1 in mouse C2C12 cells to IC50 for recombinant human His6-tagged DGAT1; type: cell-based
Outline: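 Ratio of the C2C12 cellular IC50 to the enzymatic IC50. Enzyme assay: Sf9 membranes expressing human His6-DGAT1 with 50 µM diolein and 50 µM oleoyl-CoA in 50 mM HEPES pH 7.5, 5 mM MgCl2 and 10% ethanol, 30 min at room temperature. Triolein was read by LC-MS/MS, with a 10-point, 3-fold dose response run in duplicate.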

Rattus norvegicus = organism: Rattus norvegicus; test: Antiobesity activity in rat assessed as suppression of postprandial triglyceride levels; type: functional
Homo sapiens = test: Antiobesity activity in high fat-fed human assessed as suppression of postprandial plasma triglyceride level compound administered as single oral dose; type: functional
Outline: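 Randomized, double-blind, placebo-controlled single ascending dose study in overweight or obese healthy adults aged 18-55. Single oral doses of 5-600 mg (n = 8 per dose) or placebo (n = 12) were given. About 1 h after dosing, subjects ate a ~1000 kcal, 55% fat test meal, and plasma triglycerides were compared against an untreated baseline meal test monitored for 9 h.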

Canis familiaris [27] = test: Antiobesity activity in fasted Beagle dog assessed as postprandial triglyceride AUC in plasma at 1 mg/kg administered via oral gavage prior to 30 mins of […] measured after 4 hrs (reference value: 35400 +/- 8863 mg/dL.min); type: functional, organism-based; set-up: dose 1 mg/kg, time < 4 hr; conditions: Canis lupus familiaris

Structure (SMILES): COc1ccc(-c2nnc(-c3ccc4nc(-c5c(C)cc(CC(C)(C)C(=O)O)cc5C)[nH]c4c3)o2)cc1.[Na+]
fraction unbound at 24 h [20]: 0.009
AUC(0-t) at 24 h [21]: 5.27 µM·h
concentration at 29 days [22]: 930 nM
Cp(f) (Plasma): 2 nM
Activity (Canis familiaris [23]): 11%
concentration at 1.5 h [24]: 738 nM

Structure (SMILES): COc1ccc(-c2nnc(-c3ccc4nc(-c5c(C)cc(CC(C)(C)C(=O)O)cc5C)[nH]c4c3)o2)cc1
Ratio IC50 [26]: 9
Activity (Rattus norvegicus): Active
Activity (Homo sapiens): Dose-dependent effect
AUC (Canis familiaris [27]): 308000 ng·h/mL

Structure (SMILES): Cc1cc(CCC(=O)O)cc(C)c1-c1nc2ccc(C(=O)Nc3ccc(C(C)(C)C)cc3)cc2[nH]1
Ratio IC50 [26]: 10

Now from value to compound:

bioavailability [1]: 2%
AUC(0-t) at 8 h [2]: 0.405 µM·h
Tmax [3]: 24 min
Papp A→B [4]: 1.4 ×10⁻⁶ cm/s
Cmax [5]: 333 nM
Papp B→A [6]: 14.1 ×10⁻⁶ cm/s
half-life [7]: 102 min
Vd [8]: 0.4 L/kg
clearance [9]: 6.9 mL/min/kg
AUC(0-t) at 8 h [10]: 5.23 µM·h
IC50 [11]: 913 nM
Structure (SMILES): Cc1cc(CCC(=O)O)cc(C)c1-c1nc2ccc(C(=O)Nc3ccc4ccccc4n3)cc2[nH]1

Drug metabolism [12]: Metabolite_Detected
Drug metabolism [13]: Metabolite_Detected
Drug metabolism [14]: Metabolite_Detected
Drug metabolism [15]: Metabolite_Detected
Structure (SMILES): COc1ccc(-c2nnc(-c3ccc4nc(-c5c(C)cc(CC(C)(C)C(=O)O[C@@H]6O[C@H](C(=O)O)[C@@H](O)[C@H](O)[C@H]6O)cc5C)[nH]c4c3)o2)cc1

Papp A→B [4]: 1.4 ×10⁻⁶ cm/s
Cmax [16]: 40 nM
bioavailability [17]: 2%
Papp B→A [6]: 9.2 ×10⁻⁶ cm/s
AUC(0-t) at 8 h [18]: 0.103 µM·h
Tmax [19]: 30 min
half-life [7]: 96 min
Vd [8]: 0.7 L/kg
clearance [9]: 21 mL/min/kg
AUC(0-t) at 8 h [10]: 1.69 µM·h
IC50 [11]: 181 nM
Structure (SMILES): COc1ccc(-c2nnc(-c3ccc4nc(-c5c(C)cc(CCC(=O)O)cc5C)[nH]c4c3)o2)cc1

Papp A→B [4]: 3.5 ×10⁻⁶ cm/s
Cmax [16]: 1720 nM
bioavailability [17]: 23%
Papp B→A [6]: 12.4 ×10⁻⁶ cm/s
AUC(0-t) at 8 h [18]: 4.23 µM·h
Tmax [19]: 30 min
half-life [7]: 48 min
Vd [8]: 0.4 L/kg
clearance [9]: 5.5 mL/min/kg
AUC(0-t) at 8 h [10]: 6.11 µM·h
solubility at 24 h [25]: 8 µM (≈ 3.94 µg/mL)
IC50 [11]: 954 nM
Structure (SMILES): Cc1cc(CC(C)(C)C(=O)O)cc(C)c1-c1nc2ccc(C(=O)Nc3ccc4ccccc4n3)cc2[nH]1

Drug metabolism [12]: Metabolite_Detected
Drug metabolism [13]: Metabolite_Detected
Drug metabolism [14]: Metabolite_Detected
Drug metabolism [15]: Metabolite_Detected
Structure (SMILES): Cc1cc(CC(C)(C)C(=O)O)cc(C)c1-c1nc2ccc(-c3nnc(-c4ccc(O)cc4)o3)cc2[nH]1
